Screening results as filed in PubChem.
Hits are enriched below; roughly 11% of the tested compounds scored in any of these assays.
M1 antag: antagonists of rat M1 muscarinic receptor. P08482. CHO-M1 cells, Fluo-4 calcium, ACh EC80 antagonist mode; stronger effect = lower value. B-score at 10 µM. 3.4% of 64,000 active. AID 628;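 active = calcium fluorescence response, raw or row-and-column corrected B-score, differing from the plate sample mean either way at a set confidence level, mostly lower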
Target sequence (P08482 whole entry, looked up): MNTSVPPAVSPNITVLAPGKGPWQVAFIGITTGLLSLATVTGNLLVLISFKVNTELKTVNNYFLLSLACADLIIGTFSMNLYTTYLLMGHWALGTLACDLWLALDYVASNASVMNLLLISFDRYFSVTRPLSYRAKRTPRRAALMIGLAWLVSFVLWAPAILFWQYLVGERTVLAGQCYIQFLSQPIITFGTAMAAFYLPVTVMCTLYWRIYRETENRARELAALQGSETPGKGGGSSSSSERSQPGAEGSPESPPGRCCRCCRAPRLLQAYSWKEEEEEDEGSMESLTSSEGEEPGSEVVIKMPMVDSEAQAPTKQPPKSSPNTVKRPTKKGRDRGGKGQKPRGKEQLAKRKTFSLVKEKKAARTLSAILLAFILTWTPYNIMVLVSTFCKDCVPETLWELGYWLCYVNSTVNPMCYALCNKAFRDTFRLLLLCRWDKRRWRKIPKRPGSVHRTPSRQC
D1 allo mod: allosteric modulators of human D1 dopamine receptor. AID 641. 5.9% of 58,000 active. B-score at 10 µM. HEK293 D1, CRE-luciferase, dopamine EC30 potentiation; actives deviate in either direction. P21728;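 active = luminescence count or its row- and column-corrected plate score outside the 99.7% band of the plate's sample wells, on either side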
mHtt clearance: compounds clearing mutant huntingtin protein; HeLa Exon1htt(103Q)mCFP, aggregate imaging; zero = plate's median compound well; inhibition, % at 1.5 µM; 0.42% of 47,000 active;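 active = inhibition of aggregate fluorescence above about 70%, also judged a hit by eye on the cell image, limit read from the data, passing the limit was not always enough; inconclusive = no rule stated for this call; inactive = not judged a hit on image review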;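 note: cells exposed to compound for three days before fixation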
RORa activator: activators of human nuclear receptor RORA; CHO-K1 Gal4-RORA LBD luciferase reporter, luminescence; percent increase over mock-subtracted basal signal; activation, % at 10 µM; 1.5% of 65,000 active;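 active = activation above the mean of all tested compounds plus 3 SD, cut at about 49% in these data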;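 note: 0% = DMSO-treated RORA cells and 100% = added signal equal to DMSO minus mock-transfected cells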
M1 agonist: M1 muscarinic receptor agonism | B-score at 10 µM | CHO-M1 cells, Fluo-4 calcium fluorescence, agonist mode; stronger effect = higher value | 3% of 64,000 active;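 active = fluorescence rise, raw or as B-score row- and column-corrected plate score, outside the 99.7% band of its plate's samples, either direction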
SF-1 act: activators of human nuclear receptor SF-1; Q13285; 1.9% of 65,000 active; CHO-K1 Gal4-SF-1 LBD luciferase reporter; % increase over DMSO SF-1-specific signal; activation, % at 10 µM;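 active = activation above the mean activation of all tested compounds plus 3 SD, cut at about 50% in these data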
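Test system: CHO-K1 cells co-transfected with Gal4 DBD–human SF-1 LBD, 5xGal4 luciferase reporter. Quantity: 4,000 cells per well. Compound: 10 µM only. Incubation: compound added 1 h post-seeding, 20 h exposure at 37 °C, 5% CO2. Detection: SteadyLite luciferase luminescence. Replication: one test per compound.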
D1 mod confirm: confirmation of human D1 dopamine receptor allosteric modulators; shares compounds with D1 allo mod; 88% of 2,200 active; luminescence at 10 µM; HEK293 D1 CRE-luciferase, dopamine EC30 potentiation; stronger effect = higher value; AID 642;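 active = luminescence in either of two replicates above the same-plate mean plus 3 SD of the low-dose dopamine control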
D1 ag no DA: D1 (human) signaling in absence of dopamine; shares compounds with D1 allo mod; HEK293 D1 CRE-luciferase, luminescence, no dopamine; stronger effect = higher value; luminescence at 10 µM; 0.8% of 1,900 active; AID 646; in the data active = luminescence above about 3900
Isoprot counter: isoproterenol response counter-screen activity for D1 modulators; shares compounds with D1 allo mod; HEK293 D1 CRE-luciferase, isoproterenol EC30 counter-screen; calls only at 10 µM; 63% of 2,200 active;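 active = luminescence in either replicate above plate mean of wells with a partly effective reference agonist dose plus 3 SD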;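 note: isoproterenol raises cAMP through native beta-adrenoceptor Gs so signal bypasses D1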
The depositor's hits bear a star; i = inactive; u = inconclusive; x = no result shown; + = active, no number.

SMILES	M1 antag	D1 allo mod	mHtt clearance	RORa activator	M1 agonist	SF-1 act	D1 mod confirm	D1 ag no DA	Isoprot counter
N#CC1=C(N)N(c2ccccc2)C2=C(C(=O)CCC2)C1c1ccsc1 (configuration not stated)	0.6	8.3*	x	11	0.65	-1	17976*	1976	i
O=C(CCN1C(=O)COc2ccccc21)NCc1cccs1	-0.012	1.2	x	0	0.12	-7	x	x	x
c1ccc2c(c1)OCC(c1csc3ncnc(N4CCOCC4)c13)O2 (configuration not stated)	-0.18	3.8*	x	-15	0.066	-3	5072	1584	+
CCOC(=O)C1CCN(C(=O)NC23CC4CC(CC(C4)C2)C3)CC1	0.076	-0.03	22	-1	0.94	-6	x	x	x
COc1nc(NCc2ccco2)nc(N2CCC(C)CC2)n1	-0.36	10*	x	-6	0.38	-10	15736*	1680	+
COc1nc(NCCC2=CCCCC2)nc(OC)n1	0.4	7.2*	15	10	-0.14	-10	8312*	1712	+
COc1cccc(Nc2ncccc2C(=O)NCc2ccccc2)c1	0.59	11*	-152	4	3.8*	6	21276*	1540	+
O=C(NCc1ccco1)C(NS(=O)(=O)c1cccc2nsnc12)c1ccccc1 (configuration not stated)	-2.6	-0.43	0	4	0.49	-27	x	x	x
O=C(Cc1cccs1)N1CCCC(c2nc3c(nnn3Cc3cccc(Cl)c3)c(=O)[nH]2)C1 (configuration not stated)	-0.33	0.7	-26	6	0.75	-6	x	x	x
Cn1c(=O)c2c(nc(CN3CCC(C(N)=O)CC3)n2Cc2c(F)cccc2Cl)n(C)c1=O	-0.0026	0.82	x	13	0.8	1	x	x	x
c1ccc(Cn2c(NCc3ccco3)nc3ccccc32)cc1	-0.78	12*	-32	-9	-0.38	0	14512*	1716	i
CC(=O)Oc1c(Cl)c(N2CCOCC2)c(OC(C)=O)c2ccccc12	-1.3	3.1*	x	6	1.7	0	5620*	1464	i
Cc1cc(C(F)F)n2ncc(C(=O)NC3CCCCCC3)c2n1	-0.057	6.3*	-11	-23	0.89	8	10720*	1544	+
CCc1cc(=O)oc2cc3oc(C)c(C)c3cc12	0.82	4.5*	x	-23	0.1	0	5904	1888	i
CC(C)Sc1nc2c(c(=O)n1-c1ccc(F)cc1)SCC2	-1.4	11*	x	-2	1.6	4	23632*	1816	+
COc1ccc(/C=N/n2cnnc2SCCO)cc1OC	0.01	2.6*	-11	-8	-0.051	-1	14424*	1384	+
Cn1c(=O)cc(OCC(=O)N2CCC(N3CCCCC3)CC2)c2ccccc21	-0.29	-0.25	-31	-4	0.3	16	x	x	x
O=C(CSc1ccccc1)Nc1ccncc1	0.15	0.065	-85	14	-0.35	-8	x	x	x
CCCNc1nc2c(c(=O)[nH]c(=O)n2C)n1CCc1ccccc1	-0.62	3.1*	x	11	0.055	-9	8752*	1684	i
Cc1cc(N2CCOCC2)nc(NCc2ccccc2)n1	-1.8	x	52	3	-0.6	-24	x	x	x
CCOC(=O)CSc1nc2ccc(N3CCOCC3)cc2c(=O)n1Cc1ccc2c(c1)OCO2	-0.17	7*	x	14	0.00031	3	9824*	1952	+
Cc1cc(NC(=O)CCSc2nc(-c3ccco3)cc(C(F)(F)F)n2)n(-c2ccccc2)n1	x	x	58	x	x	x	x	x	x
COc1ccc(N/C=C2\CCOC2=O)cc1	0.63	3.2*	x	-29	-0.36	-17	4948	1600	i
CC1CC(C)CN(Cc2nc3c(c(=O)n(C)c(=O)n3C)n2Cc2ccccc2Cl)C1 (configuration not stated)	0.59	0.0026	x	1	-2.1e-05	-11	x	x	x
COc1cc2c(cc1OC)C1=C(C#N)COCN1CC2	0.31	15*	x	8	-0.4	17	9624*	1768	+
SMILES	M1 antag	D1 allo mod	mHtt clearance	RORa activator	M1 agonist	SF-1 act	D1 mod confirm	D1 ag no DA	Isoprot counter
COc1ccccc1/C=c1\sc2nc(-c3cccs3)nn2c1=O	1.2	0.44	-39	-6	-0.22	6	x	x	x
O=c1c2ccccc2nc(SCc2cccc(F)c2)n1Cc1ccco1	-0.24	5.2*	-66	-13	-0.035	-8	10716*	1512	i
COc1ccc(-n2nnc3c(SCC(=O)NCC4CCCO4)ncnc32)cc1 (configuration not stated)	-0.8	-0.36	4	-20	0.77	-9	x	x	x
CCCOc1ccc(C(=O)N2CCN(c3ccc(N)cc3Cl)CC2)cc1	0.24	0.67	x	10	0.9	-7	x	x	x
Cc1cc2c(c(=O)n1Cc1ccc3c(c1)OCO3)C(c1cccnc1)C(C#N)=C(N)O2 (configuration not stated)	0.022	-0.08	-1	-1	-0.056	-18	x	x	x
COc1cccc(-c2cc(C(F)(F)F)nc(NCc3ccco3)n2)c1	0.75	3*	-19	-18	0.042	12	7368*	x	+
CCc1nnc(NC(=O)CSc2nnc3scc(-c4ccc(C)cc4)n23)s1	1.1	0.24	-10	-2	1.2	4	x	x	x
CC1CC(C)CN(c2nc3c(c(=O)n(C)c(=O)n3C)n2CCSc2nc3ccccc3o2)C1 (configuration not stated)	-0.97	-0.21	x	-11	1.4	0	x	x	x
COC(=O)c1nc(N)sc1-c1ccccc1	0.064	11*	x	-6	0.17	-16	21800*	1648	+
Cc1cc(C)n(-c2ncc(-c3ccccc3)nn2)n1	0.23	4.5*	5	36	-0.00035	30	6696*	x	i
NC1=NC(c2ccc(Br)cc2)n2c(nc3ccccc32)N1 (configuration not stated)	-0.55	10*	x	-1	2.1	5	11596*	1556	i
Clc1ccc(-c2nn3cnnc3s2)c(Cl)c1	x	0.36	x	2	x	-10	x	x	x
O=C1C2ON(c3ccc(Cl)cc3)C(c3ccco3)C2C(=O)N1c1ccccc1 (configuration not stated)	-1	-0.97	14	-12	0.016	15	x	x	x
COC(=O)Cc1ccc(NC(=O)c2ccc(Br)o2)cc1	-0.37	-0.89	-40	35	-0.025	48	x	x	x
CCc1nnc(NC(=O)c2ccc3c(c2)C(=O)N(CC)C3=O)s1	x	x	51	x	x	x	x	x	x
O=S(=O)(c1cccs1)N1CCN(c2ccccn2)CC1	-0.74	11*	15	12	-0.11	-8	10548*	1832	i
